{"data": "Measurements from different studies", "target": "Misshapen-like kinase 1 (MINK1, Homo sapiens, UniProt Q8N4C8)", "note": "Lines come from different studies, so protocols differ."}
{"Structure (SMILES)": "O=C(O)[C@H]1[C@H](Cn2nnc3ccccc3c2=O)CC[C@@H]1C(=O)c1ccc(OCCC2CCOCC2)cc1", "assay": "cell-free assay, competition with immobilised ligand", "conditions": "1 µM", "remaining binding [%]": 100}
{"Structure (SMILES)": "C=CC(=O)N1CCC(C(=O)NCC(=O)N2CCN(c3nc(-c4cnc(N)nc4C(F)F)nc(N4CCOCC4)n3)CC2)CC1", "assay": "binding, competition with immobilised ligand", "conditions": "1 µM", "remaining binding [%]": 99}
{"Structure (SMILES)": "Cc1cnc(Nc2ccc(C(=O)N3CCC(N4CCCC4)CC3)cc2)nc1-c1cc2ccccc2s1", "assay": "binding, competition with immobilised ligand", "conditions": "1 µM", "remaining binding [%]": 40}
{"Structure (SMILES)": "FC(F)(F)c1ccc2c(c1)nc(-c1cccnc1)n2C1CC1", "assay": "cell-free assay, competition with immobilised ligand", "conditions": "1 µM", "remaining binding [%]": 100}
{"Structure (SMILES)": "N[C@@H]1CCN(c2nccc(-c3cnn4ncccc34)n2)C1", "assay": "binding", "conditions": "1 µM", "remaining binding [%]": 96}
{"Structure (SMILES)": "Nc1ncc2c(n1)-c1c([nH]c3ccc(C#CC4CC4)cc13)CCCC2", "assay": "binding, competition with immobilised ligand", "conditions": "1 µM", "remaining binding [%]": 94}
{"Structure (SMILES)": "C[C@H]1CCN(c2nccc(-c3cnn4ncccc34)n2)C1", "assay": "binding", "conditions": "1 µM", "remaining binding [%]": 71}
{"Structure (SMILES)": "FC(F)(F)Oc1cccc(-c2cnc3ccc(-c4ccncc4)nn23)c1", "assay": "binding, competition with immobilised ligand", "conditions": "5 µM", "remaining binding [%]": 7.2}
{"Structure (SMILES)": "CN(C)C(=O)Cn1cc(-c2nc([C@@](C)(c3ccc(-c4cnc(N)nc4)cc3)C3CC3)no2)cn1", "assay": "cell-free assay, competition with immobilised ligand", "conditions": "1 µM", "remaining binding [%]": 85}
{"Structure (SMILES)": "CN(C)c1ncc(F)c(-c2cnn3ncccc23)n1", "assay": "binding", "conditions": "1 µM", "remaining binding [%]": 80}
{"Structure (SMILES)": "O=C(c1ccc(Nc2nccc(-c3cc4ccccc4s3)n2)cc1)N1CCC(N2CCCC2)CC1", "assay": "binding, competition with immobilised ligand", "conditions": "1 µM", "remaining binding [%]": 57}
{"Structure (SMILES)": "COc1ccnn2ncc(-c3ccnc(N(C)C)n3)c12", "assay": "binding", "conditions": "1 µM", "remaining binding [%]": 81}
{"Structure (SMILES)": "O=C(NCCCN1CCOCC1)c1ccc(Nc2ncc(Cl)c(-c3ccc(Cl)s3)n2)cc1", "assay": "binding, competition with immobilised ligand", "conditions": "1 µM", "remaining binding [%]": 20}
{"Structure (SMILES)": "c1cncc(-c2cccc(Nc3nccc(NC4CCCCC4)n3)c2)c1", "assay": "binding, competition with immobilised ligand", "conditions": "10 µM", "remaining binding [%]": 4.8}
{"Structure (SMILES)": "CN(C)c1nccc(-c2cnn3ncccc23)n1", "assay": "binding", "conditions": "1 µM", "remaining binding [%]": 81}
{"Structure (SMILES)": "C[C@H](c1cccc(C#N)c1)n1cc(Cl)cc(C(N)=O)c1=N", "assay": "cell-free assay, competition with immobilised ligand", "conditions": "1 µM", "remaining binding [%]": 88}
{"Structure (SMILES)": "COc1cnc(Nc2cccc(S(N)(=O)=O)c2)nc1N1CCN(c2ccccc2)CC1", "assay": "binding, competition with immobilised ligand", "conditions": "1 µM", "remaining binding [%]": 76}
{"Structure (SMILES)": "O=C(Nc1c[nH]nc1C(=O)NC1CCNCC1)c1cc(F)cc(F)c1", "assay": "binding, competition with immobilised ligand", "conditions": "1 µM", "remaining binding [%]": 93}
{"Structure (SMILES)": "CC(C)(O)c1cncc(-c2nc3ccc(F)cc3n2C2CC2)c1", "assay": "cell-free assay, competition with immobilised ligand", "conditions": "1 µM", "remaining binding [%]": 100}
{"Structure (SMILES)": "COc1cnc(Nc2cccc(S(N)(=O)=O)c2)nc1N1CCN(c2ccccc2)C(=O)C1", "assay": "binding, competition with immobilised ligand", "conditions": "1 µM", "remaining binding [%]": 78}
{"Structure (SMILES)": "c1cnn2ncc(-c3ccnc(N4CCC45COC5)n3)c2c1", "assay": "binding", "conditions": "1 µM", "remaining binding [%]": 68}
{"Structure (SMILES)": "N#Cc1ccc(Nc2ccc3[nH]c(=O)[nH]c3c2)c(Cl)c1", "assay": "cell-free assay, competition with immobilised ligand", "conditions": "1 µM", "remaining binding [%]": 91}
